# ChEMBL document CHEMBL1126683, “Synthesis and antitumor activity of isodoxorubicin analogues” (J Med Chem, 1993)
# Assays:
# L1210 [1] = test: Growth inhibition of L1210 murine leukemia cells after 3 day exposure in MTT reduction assay; conditions: Mus musculus, L1210, 3 days
# HT-29 [2] = test: Growth inhibition of HT 29 cell line by MTT reduction for 3 days of incubation time; assay type: functional, cell-based; conditions: Homo sapiens, HT-29, 72 h
# Outline: (§1)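 Exponentially growing A549 or HT29 cells were seeded at 5×10^3/mL in RPMI and exposed to graded concentrations for 72 h (37 °C, 5% CO₂), in quadruplicate wells. MTT was added at 65 h, followed by a further 7–24 h incubation. Formazan was dissolved in DMSO and read at 492 nm. Results were expressed as extinction ratio to medium-only control, and IC50 was taken as 50% growth inhibition.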
# L1210 [3] = test: Growth inhibition of L1210 murine leukemia cells after 1 hr exposure in untreated control culture; assay type: functional, cell-based; conditions: Mus musculus, L1210, 1 h
# Outline: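 L1210 cells were exposed to graded concentrations for 1 h at 37 °C, washed twice in McCoy 5A, and plated at 5×10^2 cells/plate in an agar upper layer using a modified Hamburger–Salmon method. Plates were kept 5–7 days at 37 °C in 5% CO₂, 20% O₂, 95% humidity. Colonies >60 μm were counted as % of untreated control, and IC50 was read from dose–response curves.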
# A549 [4] = test: Growth inhibition of A 549 cell line by MTT reduction for 3 days of incubation time; assay type: functional, cell-based; conditions: Homo sapiens, A549, 72 h
# Outline: as §1
# Homo sapiens [5] = organism: Homo sapiens; test: Activity against internally growing human tumor LXF / ADM tested in subrenal capsule assay; assay type: functional
# Outline: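 Tumors were resected at about 1/3 cm, cut into pieces of about 5 mm³, and retransplanted repeatedly until sensitivity was reduced. The subline was then tested in the subrenal capsule assay, with tumor area of the treated group scored as >50%, 10–50%, or <10% of control.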
# L1210 [6] = test: Growth inhibition of L1210/ADM murine leukemia cells after 3 day exposure in MTT assay; conditions: Mus musculus, L1210, 3 day
# Homo sapiens [7] = organism: Homo sapiens; test: Activity against internally growing human tumor A-549 tested in subrenal capsule assay; assay type: functional
# Outline: (§2)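 Human tumors were grown intrarenally in a subrenal capsule assay. Tumor area of the treated group was scored against the control group as follows: >50%, between 10% and 50%, or <10% of control.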
# A549 [8] = test: cells; conditions: Homo sapiens, A549, 168 h
# Homo sapiens [9] = organism: Homo sapiens; test: Activity against internally growing human tumor HT-29 tested in subrenal capsule assay; assay type: functional
# Outline: as §2
# [10] = Evaluated for the degree of resistance as the ratio of IC50 L1210 / ADM to IC50 of L1210; assay type: functional
# Outline: (§3)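 Colony (stem cell) assay comparing L1210 and L1210/ADM cells under continuous exposure, with the compound mixed into the agar upper layer before plating. Cells were plated at 5×10^2 per plate and incubated 5–7 days at 37 °C. Colonies >60 μm were counted relative to untreated control, and IC50 values were taken from dose–response curves to form the resistance ratios.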
# Homo sapiens [11] = organism: Homo sapiens; test: Activity against internally growing human tumor LXF tested in subrenal capsule assay; assay type: functional
# Outline: as §2
# HT-29 [12] = test: Growth inhibition of HT 29 cell line by MTT reduction for 7 days of incubation time; conditions: Homo sapiens, HT-29, 168 h
# [13] = Evaluated for the degree of cross resistance as the ratio of degree of resistance of doxorubicin to degree of resistance of the compound; assay type: functional
# Outline: as §3
# L1210 [14] = test: Percentage ratio of mean survival time of treated animals to untreated controls for L1210 mouse leukemia treated by 3.1 mg / kg dosed intravenously on 1,5,and 9 days; conditions: route intravenous
SMILES,IC50 (L1210 [1]) [µg/mL],IC50 (HT-29 [2]) [µg/mL],IC50 (L1210 [3]) [µg/mL],IC50 (A549 [4]) [µg/mL],IC50 (L1210 [6]) [µg/mL],IC50 (A549 [8]) [µg/mL],IC50 (HT-29 [12]) [µg/mL],T/C (Homo sapiens [5]) [%],T/C (Homo sapiens [7]) [%],T/C (Homo sapiens [9]) [%],Degree of resistance [10],T/C (Homo sapiens [11]) [%],Degree of cross resistance [13],T/C (L1210 [14]) [%]
COc1cccc2c1C(=O)c1c(O)c3c(c(O)c1C2=O)C[C@@](O)(C(=O)CO)C[C@@H]3O[C@H]1C[C@H](N)[C@H](O)[C@H](C)O1 [DOXORUBICIN],–,0.06,0.04,0.05,0.9,0.02,0.02,>10,>10,>10,45,<10,100,–
CC1O[C@@H](O[C@H]2C[C@](O)(CO)Cc3c(O)c4c(c(O)c32)C(=O)c2ccccc2C4=O)C[C@@H](O)[C@@H]1N1CCOCC1 (stereo partly specified),0.15,0.13,0.21,0.054,–,–,–,–,–,–,–,–,–,–

# Now from value to molecule, other results behind:
IC50 (L1210 [1]) [µg/mL],IC50 (HT-29 [2]) [µg/mL],IC50 (L1210 [3]) [µg/mL],IC50 (A549 [4]) [µg/mL],IC50 (L1210 [6]) [µg/mL],IC50 (A549 [8]) [µg/mL],IC50 (HT-29 [12]) [µg/mL],SMILES,T/C (Homo sapiens [5]) [%],T/C (Homo sapiens [7]) [%],T/C (Homo sapiens [9]) [%],Degree of resistance [10],T/C (Homo sapiens [11]) [%],Degree of cross resistance [13],T/C (L1210 [14]) [%]
0.13,0.46,0.26,0.24,–,–,–,CC1O[C@@H](O[C@H]2C[C@](O)(CO)Cc3c(O)c4c(c(O)c32)C(=O)c2ccccc2C4=O)C[C@@H](O)[C@@H]1N=[N+]=[N-] (stereo partly specified),–,–,–,–,–,–,–
0.015,0.026,0.0064,0.011,–,–,–,CC1O[C@@H](O[C@H]2C[C@](O)(CO)Cc3c(O)c4c(c(O)c32)C(=O)c2ccccc2C4=O)C[C@@H](O)[C@@H]1NC(=O)C(F)(F)F (stereo partly specified),–,–,–,–,–,–,–
0.009,0.01,0.022,0.009,0.1,–,–,CC1O[C@@H](O[C@H]2C[C@](O)(CO)Cc3c(O)c4c(c(O)c32)C(=O)c2ccccc2C4=O)C[C@@H](O)[C@@H]1N.Cl (stereo partly specified),>50,>50,>50,11,>10,24,133
